Reference: ChEMBL document CHEMBL1157153, “Novel cyclohexene derivatives as anti-sepsis agents: synthetic studies and inhibition of NO and cytokine production” (Bioorg Med Chem, 2008)

Key:
RAW264.7 [1] = test: Suppression of LPS-induced NO production in mouse RAW264.7 cells by fluorometric assay; format: functional, cell-based
Summary of the method: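 RAW264.7 cells were seeded at 1 × 10⁵ cells/well and incubated overnight. Supernatant was removed and cells were stimulated with 10 ng/mL LPS plus graded compound concentrations for 20 h at 37 °C, 5% CO₂. The medium was phenol red-free RPMI1640 with 1% heat-inactivated FBS. Compounds came from 10 mM DMF stocks diluted in medium. Supernatant nitrite was read with DAN, then NaOH, as fluorescence at ex 355/em 460 nm.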

Mus musculus [2] = test: Suppression of LPS-induced serum NO production in mouse endotoxin shock model at 3 mg/kg, iv administered 1 hr before LPS challenge by fluorometric assay
Mus musculus [3] = test: Protective effect against lethal septic shock in iv dosed mouse endotoxin shock model; format: functional
Summary of the method: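 Mice challenged with a lethal dose of LPS (7 mg/kg ip). Compounds were dissolved in 10% (w/v) glucuronylglucosyl-beta-cyclodextrin sodium salt and given intravenously at 1, 3 and 10 mg/kg, 1 h before LPS. Vehicle-dosed mice served as controls. Survival was recorded for 7 days after challenge and reported as survivors/total. ED50 is given in mg/kg.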

RAW264.7 [4] = test: Suppression of LPS-induced TNFalpha production in mouse RAW264.7 cells; format: functional, cell-based
Summary of the method: (§1)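 IC50 is the concentration cutting TNF-α or IL-6 production to 50% of control. Values are means ± SD from three or four experiments.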

RAW264.7 [5] = test: Suppression of LPS-induced IL6 production in mouse RAW264.7 cells; format: functional, cell-based; summary of the method: as §1
Mus musculus [6] = test: Suppression of LPS-induced serum NO production in mouse endotoxin shock model at 10 mg/kg, iv administered 1 hr before LPS challenge by fluorometric assay
Mus musculus [7] = test: Suppression of LPS-induced serum NO production in mouse endotoxin shock model at 1 mg/kg, iv administered 1 hr before LPS challenge by fluorometric assay
Mus musculus [8] = test: Protective effect against lethal septic shock in mouse endotoxin shock model assessed as survival at 10 mg/kg, iv; format: functional, organism-based; parameters: dose 10 mg/kg
Summary of the method: (§2)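 Mice got a lethal LPS dose of 7 mg/kg ip. Compound was given iv 1 h before LPS, in 10% (w/v) glucuronylglucosyl-β-cyclodextrin sodium salt. Survival was recorded over 7 days after LPS, with 7–10 mice per group.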

Mus musculus [9] = test: Protective effect against lethal septic shock in mouse endotoxin shock model assessed as survival at 1 mg/kg, iv; format: functional, organism-based; parameters: dose 1 mg/kg; summary of the method: as §2

Structure (SMILES) | IC50 (RAW264.7 [1]; Mus musculus, RAW264.7) | further results
CCOC(=O)C1=CCCCC1S(=O)(=O)Cc1ccccc1Cl (stereo in doubt; 10e) | – | IC50 (RAW264.7 [1]; raw264.7): 14 nM
CCOC(=O)C1=CCCCC1S(=O)(=O)Cc1ccccc1Cl (single isomer, unassigned; (+)) | – | IC50 (RAW264.7 [1]; raw264.7): 11 nM
CCCCOC(=O)C1=CCCCC1S(=O)(=O)Cc1ccc(F)cc1Cl (stereo not given) | 103 nM | –
CCOC(=O)C1=CCCCC1S(=O)(=O)Cc1cccc(F)c1F (stereo not given) | 100 nM | –
CCOC(=O)C1=CCCCC1S(=O)(=O)C(C)c1ccc(F)cc1Cl (single isomer, unassigned; (+)) | – | IC50 (RAW264.7 [1]; raw264.7): 4 nM
CC(=O)OCC1=CCCCC1S(=O)(=O)Cc1ccc(F)cc1Cl (stereo not given) | > 10000 nM | –
CCOC(=O)C1=CCCCC1S(=O)(=O)C(C)c1ccc(F)cc1Cl (single isomer, unassigned; (-)) | – | IC50 (RAW264.7 [1]; raw264.7): 1300 nM
CCOC(=O)C1=CCCCC1S(=O)(=O)Cc1ccc(Cl)c(Cl)c1 (stereo not given) | 53 nM | –
O=S(=O)(Cc1ccc(F)cc1Cl)C1CCCC=C1CO (stereo not given) | > 10000 nM | –
CCOC(=O)C1=CCCCC1S(=O)(=O)Cc1coc2ccccc12 (stereo not given) | 106 nM | –
CCOC(=O)C1=CCCC[C@H]1S(=O)(=O)Cc1ccc(F)cc1Cl | – | inhibition in vivo at 3 mg/kg (Mus musculus [2]): 54%; ED50 (Mus musculus [3]): 1.85 mg/kg; IC50 (RAW264.7 [4]): 8.3 nM; IC50 (RAW264.7 [5]): 1.5 nM; inhibition in vivo at 10 mg/kg (Mus musculus [6]): 76%; inhibition in vivo at 1 mg/kg (Mus musculus [7]): 27%; Activity (Mus musculus [8]): Non-toxic
CCOC(=O)C1=CCCCC1S(=O)(=O)Cc1ccc(F)cc1Cl (single isomer, unassigned; (+)) | – | IC50 (RAW264.7 [1]; raw264.7): 5.7 nM
CCOC(=O)C1=CCCC[C@H]1S(=O)(=O)[C@@H](C)c1ccc(F)cc1Cl | – | inhibition in vivo at 3 mg/kg (Mus musculus [2]): 55.7%; Activity (Mus musculus [9]): Toxic; ED50 (Mus musculus [3]): 5.6 mg/kg; IC50 (RAW264.7 [4]): 20 nM; IC50 (RAW264.7 [5]): 1.8 nM; inhibition in vivo at 10 mg/kg (Mus musculus [6]): 78%; inhibition in vivo at 1 mg/kg (Mus musculus [7]): -10.1%; Activity (Mus musculus [8]): Non-toxic
CCOC(=O)C1=CCCCC1S(=O)(=O)Cc1ccncc1 (stereo not given) | 1410 nM | –
CCOC(=O)C1=CCCCC1S(=O)(=O)Cc1ccc(F)cc1Cl (stereo in doubt; 10a) | – | IC50 (RAW264.7 [4]): 21 nM; IC50 (RAW264.7 [5]): 4.8 nM; IC50 (RAW264.7 [1]; raw264.7): 10 nM
CCOC(=O)C1=CCCCC1S(=O)(=O)Cc1c[nH]c2ccccc12 (stereo not given) | 1010 nM | –
CCOC(=O)C1=CCCCC1S(=O)(=O)Cc1ccc(F)cc1F (stereo not given) | 14 nM | –
CCOC(=O)C1=CCCCC1S(=O)(=O)Cc1cccc(Cl)c1Cl (stereo not given) | 65 nM | –
CCOC(=O)C1=CCCCC1S(=O)(=O)C(C)c1ccc(F)cc1Cl (stereo in doubt; 22a) | – | IC50 (RAW264.7 [4]): 42 nM; IC50 (RAW264.7 [5]): 5.8 nM; IC50 (RAW264.7 [1]; raw264.7): 14 nM
COC(=O)C1=CCCCC1S(=O)(=O)Cc1ccc(F)cc1Cl (stereo not given) | 99 nM | –
CCOC(=O)C1=CCCCC1S(=O)(=O)Cc1ccc(F)cc1Cl (stereo in doubt; (-)-10a) | – | IC50 (RAW264.7 [1]; raw264.7): 10000 nM
CCOC(=O)C1=CCCCC1S(=O)(=O)C(CF)c1ccc(F)cc1Cl (stereo in doubt; 26a) | – | IC50 (RAW264.7 [1]; raw264.7): 435 nM
CCOC(=O)C1=CCCCC1SCc1ccc(F)cc1Cl (stereo not given) | 5640 nM | –
CCOC(=O)C1=CCCCC1S(=O)(=O)C(C)c1ccc(F)cc1Cl (stereo in doubt; 22b) | – | IC50 (RAW264.7 [1]; raw264.7): 102 nM

Structure (SMILES) | IC50 (RAW264.7 [1]; Mus musculus, RAW264.7) | further results
CCC(=O)C1=CCCCC1S(=O)(=O)Cc1ccc(F)cc1Cl (stereo not given) | 64 nM | –
CCC(O)C1=CCCCC1S(=O)(=O)Cc1ccc(F)cc1Cl (stereo not given) | > 10000 nM | –
CCOC(=O)C1=CCCCC1S(=O)(=O)Cc1ccccc1F (stereo not given) | 97 nM | –
CCOC(=O)C1=CCCCC1S(=O)(=O)Cc1cccc(Cl)c1 (stereo not given) | 14 nM | –
CCOC(=O)C1=CCCCC1S(=O)(=O)Cc1ccccc1Cl (single isomer, unassigned; (-)) | – | IC50 (RAW264.7 [1]; raw264.7): 1200 nM
CCOC(=O)C1=CCCCC1S(=O)(=O)Cc1cc2ccccc2s1 (stereo not given) | 101 nM | –
CC(C)OC(=O)C1=CCCCC1S(=O)(=O)Cc1ccc(F)cc1Cl (stereo not given) | 100 nM | –
CCOC(=O)C1=CCCCC1S(=O)(=O)Cc1cc(Cl)ccc1F (stereo not given) | 23 nM | –
CCOC(=O)C1=CCCCC1S(=O)(=O)Nc1ccc(F)cc1Cl (stereo not given) | 4.5 nM | –
CCOC(=O)C1=CCCCC1S(=O)(=O)C(C)c1ccccc1 (stereo in doubt; 19a) | – | IC50 (RAW264.7 [1]; raw264.7): 100 nM
CCOC(=O)C1=CCCCC1S(=O)(=O)Cc1ccc(F)c(Cl)c1 (stereo not given) | 13 nM | –
CCOC(=O)C1=CCCCC1S(=O)(=O)Cc1ccc(Cl)cc1Cl (stereo not given) | 60 nM | –
CCOC(=O)C1=CCCCC1S(=O)(=O)Cc1ccc(Cl)cc1F (stereo not given) | 104 nM | –
CCOC(=O)C1=CCCCC1S(=O)(=O)Oc1ccc(F)cc1Cl (stereo not given) | 904 nM | –
CCOC(=O)C1=CCCCC1S(=O)(=O)Cc1ccc(Cl)cc1 (stereo not given) | 101 nM | –
CCOC(=O)C1=CCCCC1S(=O)(=O)C(C)c1ccccc1 (stereo in doubt; 19b) | – | IC50 (RAW264.7 [1]; raw264.7): 1320 nM
CCCOC(=O)C1=CCCCC1S(=O)(=O)Cc1ccc(F)cc1Cl (stereo not given) | 14 nM | –
CCOC(=O)C1=CCCCC1S(=O)(=O)Cc1ccsc1 (stereo not given) | 105 nM | –
CCOC(=O)C1=CCCCC1S(=O)(=O)Cc1ccccc1 (stereo not given) | 101 nM | –
CCOC(=O)C1=CCCCC1S(=O)(=O)C(CF)c1ccc(F)cc1Cl (stereo in doubt; 26b) | 729 nM | –
CCOC(=O)C1=CCCCC1S(=O)(=O)Cc1cc2ccccc2o1 (stereo not given) | 134 nM | –
CCOC(=O)C1=CCCCC1NS(=O)(=O)c1ccc(F)cc1Cl (stereo not given) | > 10000 nM | –
CCOC(=O)C1=CCCCC1S(=O)(=O)Cc1cccc(Cl)c1F (stereo not given) | 12 nM | –
CCCC(=O)C1=CCCCC1S(=O)(=O)Cc1ccc(F)cc1Cl (stereo not given) | 11 nM | –
